Experimental data gathered from unrelated publications.
Compare with care: the assays were run in different laboratories.
MC1R: Melanocyte-stimulating hormone receptor (MC1R, Homo sapiens, UniProt Q01726)
ADORA3: Adenosine receptor A3 (ADORA3, Homo sapiens, UniProt P0DMS8)
TAOK1: Serine/threonine-protein kinase TAO1 (TAOK1, Homo sapiens, UniProt Q7L7X3)

| SMILES | target | assay | system | conditions | quantity | value |
| --- | --- | --- | --- | --- | --- | --- |
| Cc1cc(F)cc2c(CCC(=O)N[C@@H]3C(=O)NC[C@H]3O)c(-c3ccc(F)cc3)[nH]c12 | Neuropeptide Y receptor type 1 (NPY1R, Homo sapiens, UniProt P25929) | cell-free assay | – | 10 µM | inhibition | 1% |
| N#Cc1ccc(NC(=O)Nc2ccccc2)cc1 | Non-receptor tyrosine-protein kinase TYK2, JH1 (TYK2, Homo sapiens, UniProt P29597) | cell-free assay, competition with immobilised ligand | – | 25 µM | remaining binding | 99% |
| CCCC[C@H](NC(C)=O)C(=O)N[C@@H](C)C(=O)N[C@@H](Cc1c[nH]cn1)C(=O)N[C@@H](Cc1ccccc1)C(=O)N[C@@H](CCCNC(=N)N)C(=O)N[C@H](Cc1c[nH]c2ccccc12)C(=O)N[C@@H](CC(=O)O)C(=O)N[C@@H](CCCNC(=N)N)C(=O)N[C@@H](Cc1ccccc1)C(=O)N[C@@H](C(=O)N1CCC[C@@H]1C(N)=O)C(C)C | MC1R | cAMP, agonist | – | – | Emax | 100% |
| NC/C(=C\F)COc1cccc(Cn2c(=S)[nH]c(=O)c3[nH]cnc32)c1 | ADORA3 | ligand displacement, radioligand | – | 10 µM | inhibition | < 50% |
| CCN1/C(=C/C(C)=O)Sc2ccc(F)cc21 | ADORA3 | ligand displacement, radioligand | – | 10 µM | inhibition | 12.4% |
| Cc1cc(O)c(-c2ccc([C@@H](C)CN(C)C)cc2)c2c1[nH]c(=O)c1sccc12 | Wee1-like protein kinase (WEE1, Homo sapiens, UniProt P30291) | enzyme activity, inhibitor | – | 0.1 µM | inhibition | 7.11% |
| CCCCC(=O)Nc1ccc(-c2ccc3ncn(CCC)c(=O)c3c2)cn1 | Calcium/calmodulin-dependent protein kinase type 1B (PNCK, Homo sapiens, UniProt Q6P2M8) | binding, competition with immobilised ligand | – | 0.5 µM | remaining binding | 85% |
| C[C@]1(O)CCCN(c2nc(Nc3ccc(S(=O)(=O)N[C@H]4CC[C@H](CN5CCN(c6ccc(C7CCC(=O)NC7=O)cc6F)CC5)CC4)cc3Cl)ncc2C(F)(F)F)C1 (stereo partly drawn) | TAOK1 | binding, competition with immobilised ligand | – | 1 µM | remaining binding | 91% |
| CC(=O)N[C@H](CCCNC(=N)N)C(=O)N[C@H]1CSSC[C@@H](C(N)=O)NC(=O)[C@H](Cc2c[nH]c3ccccc23)NC(=O)[C@H](CCCNC(=N)N)NC(=O)[C@@H](Cc2ccccc2)NC(=O)[C@H](Cc2c[nH]cn2)NC(=O)[C@H](CCC(=O)O)NC1=O | Melanocortin receptor 3 (MC3R, Homo sapiens, UniProt P41968) | cAMP, agonist | CHO-K1 | – | Emax | 91% |
| C1=C/COCc2cc(ccc2OCCN2CCCC2)Nc2nccc(n2)-c2cccc(c2)COC/1 | Protein kinase C delta type (PRKCD, Homo sapiens, UniProt Q05655) | binding | – | 0.1 µM | remaining binding | 100% |
| C#Cc1cc(-c2cc(Nc3nc(N[C@@H](C)c4ccc(F)cn4)ncc3Cl)n[nH]2)ccc1C=O | Ribosomal protein S6 kinase alpha-2 (RPS6KA2, Homo sapiens, UniProt Q15349) | enzyme activity, inhibitor | – | 0.2 µM | inhibition | 39% |
| CNS(=O)(=O)c1ccc(Nc2ncc(C(F)(F)F)c(N3CCC[C@](C)(O)C3)n2)c(C)c1 | TAOK1 | binding, competition with immobilised ligand | – | 1 µM | remaining binding | 5.3% |
| CCCC[C@H](NC(C)=O)C(=O)N[C@H]1CC(=O)NCCCC[C@@H](C(=O)N2CCC[C@@H]2C(=O)N[C@@H](C(=O)N2CCC[C@@H]2C(N)=O)C(C)C)NC(=O)[C@H](Cc2c[nH]c3ccccc23)NC(=O)[C@H](CCCNC(=N)N)NC(=O)[C@@H](Cc2ccccc2)NC(=O)[C@@H]2CCCN2C1=O | MC1R | cAMP, agonist | – | – | Emax | 102% |
| Cc1cc2c(C(N)=O)c(N)n(-c3c(C)ccc(O)c3C)c2nc1C | Serine/threonine-protein kinase B-raf (BRAF, Homo sapiens, UniProt P15056) | enzyme activity, inhibitor, ADP detection | – | 10 µM | inhibition | 100% |
| COc1ccc2oc(-c3ccc4nc(N)oc4c3)c/c(=N\c3ccccc3NC(=O)CCN)c2c1 | Non-receptor tyrosine-protein kinase TYK2 (TYK2, Homo sapiens, UniProt P29597) | binding | – | 1 µM | remaining binding | 111% |
